Reference: ChEMBL document CHEMBL1122273, “5-sulfamoylorthanilic acids, a sulfonamide series with salidiuretic activity” (J Med Chem, 1983)
Active and inactive are the calls of the source. The rule behind the calls is not given here.

Columns and labels:
Rattus norvegicus [1] = species on record: Rattus norvegicus; assay: Diuretic activity in the rats, determined by a modified Lipschitz test; format: functional, Urine
Summary of the method: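 Modified Lipschitz test: rats deprived of water 24 h, grouped in threes of similar weight in diuresis funnels. Oral dose of 50 mg/kg, suspended in 2% starch solution, by stomach tube.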

[2] = It is the ratio, measured as saluretic activity in the dog as concentration of Na+ in urinary excretion (dose 0.1 mg/Kg, po) to that of K; format: functional, Urine
Summary of the method: (§1)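 Trained male beagles, fasted 24 h with tap water ad libitum. Bladder emptied by catheter, then 20 mL/kg tap water by stomach tube, with 4 mL/kg water at each hourly catheterization up to 8 h. The first 2 h of urine served as control. Oral dosing came after the second catheterization, and 1–6 h urine was pooled. Na⁺ and K⁺ were measured by flame photometry, Cl⁻ argentometrically, in mequiv/kg.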

Canis familiaris [3] = assay: Diuretic activity in the dog (2 animals/dose) at (dose 1.56 mg/Kg), when administered perorally; format: functional, Canis lupus familiaris, Urine; summary of the method: as §1
Canis familiaris [4] = assay: Saluretic activity in the dog measured as concentration of Na+ in urinary excretion (2 animals/dose) at (dose 1.56 mg/Kg, po); format: functional, Canis lupus familiaris, Urine
Summary of the method: (§2)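 Male beagles trained to rest on a table and to accept stomach tube and catheter. Food withdrawn 24 h before, tap water ad libitum. Bladder emptied by catheter, then 20 mL/kg tap water by stomach tube. Catheterized hourly up to 8 h with 4 mL/kg water orally each time; first 2 h urine served as control. Oral dosing after second catheterization. Pooled 1–6 h urine; Na⁺/K⁺ by flame photometry, Cl⁻ argentometrically.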

[5] = It is the ratio, measured as saluretic activity in the dog as concentration of Cl- in urinary excretion (dose 0.1 mg/Kg, po) to that of (Na+)+(K+); format: functional, Urine; summary of the method: as §1
[6] = It is the ratio, measured as saluretic activity in the dog as concentration of Na+ in urinary excretion (dose 1.56 mg/Kg, po) to that of K; format: functional, Urine; summary of the method: as §1
Canis familiaris [7] = assay: Saluretic activity in the dog measured as concentration of K+ in urinary excretion (2 animals/dose) at (dose 1.56 mg/Kg, po); format: functional, Canis lupus familiaris, Urine; summary of the method: as §2
Rattus norvegicus [8] = assay: Salidiuretic activity on the basis of the 50 mg/kg po rat assay; compound was highly active; format: functional, organism-based; design: dose 50 mg/kg; conditions: Urine
Rattus norvegicus [9] = species on record: Rattus norvegicus; assay: Saluretic activity in the rat measured as concentration of chloride in urine; format: functional
Summary of the method: (§3)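 Rats deprived of food 24 h, water ad libitum, dosed 50 mg/kg by stomach tube as suspension in 2% starch, no extra water load. Groups of three in diuresis funnels; urine over first 5 h collected. Na⁺ and K⁺ by flame photometry, Cl⁻ argentometrically; expressed as mequiv/kg.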

Canis familiaris [10] = assay: Saluretic activity in the dog measured as concentration of Na+ in urinary excretion (2 animals/dose) at (dose 0.1 mg/Kg, po); format: functional, Canis lupus familiaris, Urine; summary of the method: as §2
Canis familiaris [11] = assay: Saluretic activity in the dog measured as concentration of Cl - in urinary excretion (2 animals/dose) at (dose 0.1 mg/Kg, po); format: functional, Canis lupus familiaris, Urine
Summary of the method: (§4)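 Male beagles trained to the procedures, food withdrawn 24 h before, tap water ad libitum. Bladder emptied by catheter, then 20 mL/kg tap water by stomach tube, plus 4 mL/kg orally at each hourly catheterization up to 8 h. The first 2 h of urine served as control. Compound given orally after the second catheterization. Urine from 1–6 h post-dose pooled; Na⁺ and K⁺ by flame photometry, Cl⁻ argentometrically, in mequiv/kg.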

[12] = It is the ratio, measured as saluretic activity in the dog as concentration of Cl- in urinary excretion (dose 1.56 mg/Kg, po) to that of (Na+)+(K+); format: functional, Urine; summary of the method: as §1
Rattus norvegicus [13] = species on record: Rattus norvegicus; assay: Saluretic activity in the rat measured as concentration of Na+ in urine; format: functional; summary of the method: as §3
Canis familiaris [14] = assay: Diuretic activity in the dog (2 animals/dose) at (dose 0.1 mg/Kg), when administered perorally; format: functional, Canis lupus familiaris, Urine; summary of the method: as §1
Canis familiaris [15] = assay: Salidiuretic activity on the basis of the 1.56 mg/Kg po dog assay; compound was highly active; format: functional, organism-based; conditions: Canis lupus familiaris; Urine
Canis familiaris [16] = assay: Saluretic activity in the dog measured as concentration of K+ in urinary excretion (2 animals/dose) at (dose 0.1 mg/Kg, po); format: functional, Canis lupus familiaris, Urine; summary of the method: as §4
Canis familiaris [17] = assay: Saluretic activity in the dog measured as concentration of Cl - in urinary excretion (2 animals/dose) at (dose 1.56 mg/Kg, po); format: functional, Canis lupus familiaris, Urine; summary of the method: as §4
Rattus norvegicus [18] = species on record: Rattus norvegicus; assay: Saluretic activity in the rat measured as concentration of K+ in urine; format: functional; summary of the method: as §3
Canis familiaris [19] = assay: Salidiuretic activity on the basis of the 1.56 mg/Kg perorally in dog assay; compound is found to be highly active.; format: functional, organism-based; conditions: Canis lupus familiaris; Urine
Rattus norvegicus [20] = assay: Salidiuretic activity on the basis of the 50 mg/kg perorally in rat assay; compound is found to be highly active.; conditions: Urine
Canis familiaris [21] = assay: Salidiuretic activity on the basis of the 1.56 mg/Kg po dog assay; Compound was highly active; format: functional, organism-based; conditions: Canis lupus familiaris; Urine
Rattus norvegicus [22] = assay: Salidiuretic activity on the basis of the 50 mg/kg po rat assay; Compound was active; conditions: Urine
Rattus norvegicus [23] = assay: Salidiuretic activity on the basis of the 50 mg/kg po rat assay; Compound was moderately active active; format: functional, organism-based; design: dose 50 mg/kg; conditions: Urine

Compound | Diuretic activity (Rattus norvegicus [1]) [mL/kg] | Diuretic activity (Canis familiaris [3]) [ml kg-1 6hr-1] | Saluretic activity (Canis familiaris [4]) [m equiv 6hr-1 kg-1] | Ratio [6] | Saluretic activity (Canis familiaris [7]) [m equiv 6hr-1 kg-1] | Saluretic activity (Rattus norvegicus [9]) [m equiv 5hr-1 kg-1] | Ratio [12] | Saluretic activity (Rattus norvegicus [13]) [m equiv 5hr-1 kg-1] | Saldiuretic activity (Canis familiaris [17]) [m equiv 6hr-1 kg-1] | Saluretic activity (Rattus norvegicus [18]) [m equiv 5hr-1 kg-1] | Saldiuretic activity (Canis familiaris [21]) | other results
NS(=O)(=O)c1cc(S(=O)(=O)[O-])c(NCc2cccs2)cc1S(=O)(=O)C1CCCCC1.[Na+] | 4 | 66.7 | 5.4 | 5.1 | 1.05 | 8.7 | 1 | 7.3 | 6.39 | 2.2 | – | Ratio [2]: 7.7; Ratio [5]: 1; Saldiuretic activity (Rattus norvegicus [8]): Active; Saluretic activity (Canis familiaris [10]): 3.18 m equiv 6hr-1 kg-1; Saldiuretic activity (Canis familiaris [11]): 3.54 m equiv 6hr-1 kg-1; Diuretic activity (Canis familiaris [14]): 47.4 ml kg-1 6hr-1; Saldiuretic activity (Canis familiaris [15]): Active; Saldiuretic activity (Canis familiaris [16]): 0.41 m equiv 6hr-1 kg-1
NCc1ccco1.NS(=O)(=O)c1cc(S(=O)(=O)O)c(NCc2ccco2)cc1Cl | – | – | – | – | – | – | – | – | – | – | – | Saldiuretic activity (Canis familiaris [19]): Active; Saldiuretic activity (Rattus norvegicus [20]): Active
CN(c1ccccc1)c1cc(NCc2cccs2)c(S(=O)(=O)[O-])cc1S(N)(=O)=O.[Na+] | 1.8 | 70.6 | 5.86 | 4.3 | – | 2 | 0.95 | 1.8 | 7.03 | 0.7 | Active | Saldiuretic activity (Rattus norvegicus [22]): Active; Saldiuretic activity (Canis familiaris [7]): 1.37 mequiv kg-1 6hr-1
CN(c1ccccc1)c1cc(NCc2ccccc2)c(S(=O)(=O)[O-])cc1S(N)(=O)=O.[Na+] | 2.6 | 71.7 | 6.59 | 4.4 | 1.51 | 4 | 0.9 | 3.5 | 7.34 | 1.4 | Active | Saldiuretic activity (Rattus norvegicus [23]): Active
